Measured values as given in PMC5940269 (The Journal of Experimental Medicine, 2018).
Where two headings read alike, the source gives them in different places.

Assays:
SCW-induced arthritis = test: Streptococcal cell wall; type: in vivo, rat; settings: for paw swelling: oral gavage 2×/day from day 9, CDD-450 5 or 10 mg/kg, CDD-110 1.5 mg/kg
How it was run: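 Adult female Lewis rats (180 g) received SCW preparation i.p. at 15 mg/kg, and acute paw edema was tracked on days 2–8. Paw volume was measured by plethysmometer every other day to day 21, and hind paws were scanned by µCT at day 21.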

p38α–PRAK = p38α–PRAK (Homo sapiens, UniProt Q16539); test: p38α–MK2 and p38α–PRAK assays; type: biochemical
p38α–PRAK, sequence (Q16539 whole entry): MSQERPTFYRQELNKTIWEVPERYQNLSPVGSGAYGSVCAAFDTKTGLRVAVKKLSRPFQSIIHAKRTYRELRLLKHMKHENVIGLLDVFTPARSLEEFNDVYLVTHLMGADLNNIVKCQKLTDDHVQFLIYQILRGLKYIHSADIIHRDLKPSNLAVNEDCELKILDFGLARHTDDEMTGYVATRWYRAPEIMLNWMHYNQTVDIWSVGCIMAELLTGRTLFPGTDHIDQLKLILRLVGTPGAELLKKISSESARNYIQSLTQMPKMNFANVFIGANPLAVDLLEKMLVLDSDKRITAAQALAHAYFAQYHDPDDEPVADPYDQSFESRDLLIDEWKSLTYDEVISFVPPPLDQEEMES
p38α–PRAK, sequence (Q8IW41 whole entry partner): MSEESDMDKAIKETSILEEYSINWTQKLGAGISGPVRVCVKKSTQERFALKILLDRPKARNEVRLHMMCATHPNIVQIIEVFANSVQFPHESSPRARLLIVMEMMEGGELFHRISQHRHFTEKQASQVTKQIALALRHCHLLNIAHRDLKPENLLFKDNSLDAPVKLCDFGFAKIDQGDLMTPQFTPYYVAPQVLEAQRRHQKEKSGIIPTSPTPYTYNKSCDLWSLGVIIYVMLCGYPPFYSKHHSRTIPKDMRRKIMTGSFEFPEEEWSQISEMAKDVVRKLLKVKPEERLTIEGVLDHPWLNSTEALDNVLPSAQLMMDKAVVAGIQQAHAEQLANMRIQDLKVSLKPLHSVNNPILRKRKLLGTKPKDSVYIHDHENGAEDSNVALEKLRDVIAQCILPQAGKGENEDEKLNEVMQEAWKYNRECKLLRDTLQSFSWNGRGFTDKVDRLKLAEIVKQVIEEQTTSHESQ

p38α–ATF2 = test: p38α–MK2 and p38α–ATF2 assays; type: biochemical
p38α–MK2 complex = test: Surface plasmon resonance analysis of p38α binding to immobilized MK2; settings: 10 nM p38α, immobilized GST-MK2
193 kinases = test: Kinase selectivity across the human kinome; type: biochemical; settings: CDD-450 tested at 5 µM
p38β = p38β (Homo sapiens, UniProt Q15759); test: Kinase selectivity, p38β; type: biochemical; settings: CDD-450 tested at 5 µM
p38β, sequence (Q15759 whole entry): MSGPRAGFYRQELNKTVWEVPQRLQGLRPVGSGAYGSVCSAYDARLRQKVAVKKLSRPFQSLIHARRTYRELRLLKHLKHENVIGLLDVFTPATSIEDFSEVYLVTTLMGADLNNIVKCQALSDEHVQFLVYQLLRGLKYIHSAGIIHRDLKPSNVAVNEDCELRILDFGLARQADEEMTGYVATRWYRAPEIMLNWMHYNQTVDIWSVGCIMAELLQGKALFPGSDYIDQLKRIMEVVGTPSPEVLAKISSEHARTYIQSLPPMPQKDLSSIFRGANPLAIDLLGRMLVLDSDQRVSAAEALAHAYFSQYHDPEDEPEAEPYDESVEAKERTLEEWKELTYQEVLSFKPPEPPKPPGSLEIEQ

[1] = test system: WT and NOMID bone marrow macrophages (BMMs); test: qPCR/Western analysis of LPS-induced expression in BMMs; type: cell-based, mouse; settings: for IL-18 expression: in vitro
How it was run: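 WT and NOMID BMMs were preincubated 1 h with test compound or IKK2 inhibitor (0.5% DMSO final), then given 100 ng/ml LPS for 3 or 8 h. Transcripts were measured by SYBR green qPCR after RNA extraction and reverse transcription. Protein (NLRP3, pro-caspase-1) was measured by Western blot of RIPA lysates. Triplicates, ≥3 independent experiments.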

MK2 phosphorylation = test: Western blot of LPS-stimulated MK2 phosphorylation in BMMs; type: cell-based, mouse; settings: 10 µM CDD-450, 100 ng/ml LPS, WT BMMs
WT or NOMID BMMs = test: mRNA stability; type: cell-based, mouse; settings: LPS 3 h then 1 µg/ml actinomycin D plus inhibitor
How it was run: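 WT and NOMID BMMs were stimulated with 100 ng/ml LPS for 3 h, then exposed simultaneously to 1 µg/ml actinomycin D and test compound, MK2 inhibitor or IKK2 inhibitor. Cells were lysed at 0, 2, 4 or 6 h. After RNA extraction and reverse transcription, SYBR green qPCR tracked decay of IL-1β, IL-6, NLRP3 and TNF-α mRNA. Triplicates, ≥3 independent experiments.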

WT and NOMID BMMs = test: IL-1β secretion by LPS-primed BMMs; type: cell-based, mouse; settings: 100 ng/ml LPS 3 h; WT cells plus 15 µM nigericin 30 min
How it was run: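 BMMs were derived over ~5 d in 1:10 CMG 14-12 supernatant (M-CSF source), plated at 10^4/well and kept 24 h. They were pretreated 1 h with vehicle (0.5% DMSO final), test compound or IKK2 inhibitor, then given 100 ng/ml LPS for 3 h without a media change. WT cells then received 15 µM nigericin for 30 min. IL-1β in conditioned media was measured by ELISA; triplicates, ≥3 independent experiments.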

[2] = test system: NLRP3 inflammasome / caspase-1; test: Microscopic analysis of active caspase-1; type: cell-based, mouse; settings: LPS-primed cells, 15 µM nigericin with 10 µM CDD-450, 30 min
How it was run: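 BMMs were plated at 5 × 10^4/well for 24 h, primed with 100 ng/ml LPS for 3 h, then treated 30 min with 10 µM test compound and/or 15 µM nigericin. Active caspase-1 was labelled with FLICA FAM-YVAD-FMK (30 min, 37°C). Cells were washed, fixed in 10% buffered formalin and DAPI-counterstained, then imaged by fluorescence microscopy with image analysis.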

[3] = Cytotoxicity at efficacious concentrations; type: cell-based; settings: efficacious concentrations tested in this study; not depicted
[4] = test system: LPS-induced TNF-α expression; test: LPS-induced TNF-α production in mice fed inhibitor chow; type: in vivo; settings: CDD-450 chow 1,000 ppm; LPS 0.025 mg/kg for 1 h
How it was run: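 Eight-week-old WT female mice (six/group) were fed normal chow or inhibitor chow (1,000 or 516 ppm). At the indicated weeks they were challenged i.v. with Salmonella typhosa LPS, 0.025 mg/kg in saline. Blood was collected by cardiac puncture 60 min later, and serum TNF-α was measured by ELISA.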

[5] = Body weight of WT mice on CDD-450 chow; type: in vivo
NOMID^c mice = test: NOMID^c mice; type: in vivo; settings: CDD-450 chow
How it was run: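 Nlrp3fl(D301N)/+;Cre-ERTM mice (C57BL/6) were given tamoxifen i.p., 75 mg/kg every other day, three times weekly for 2 wk; Cre-ERTM littermates were controls. Three-month-old mice received normal or compound chow from 3 d before tamoxifen. Body weight (10–11/group) and survival (12–13/group) were scored every 2–3 d. Endpoint was 4 wk later: decalcified 5-µm bone sections were TRAP-stained and osteoclasts counted on trabecular and cortical surfaces (4–6 mice/group).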

WT BMMs = test: Osteoclast formation in vitro induced by RANKL; type: cell-based, mouse; settings: 50 ng/ml RANKL for 4 d
How it was run: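 WT BMMs were plated at 5 × 10^3/well in 1:50 CMG supernatant plus RANKL with DMSO or test compound for 4 d, medium changed every other day, at 37°C, 5% CO2. Cells were fixed 10 min in 3.7% formaldehyde/0.1% Triton X-100, then TRAP-stained 30 min at room temperature. TRAP+ cells with ≥3 nuclei were scored as osteoclasts. Triplicates, ≥3 independent experiments.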

[6] = test system: human PBMC from CAPS patients and healthy control; test: IL-1β production and mRNA stability in human PBMC; type: cell-based
How it was run: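 Human PBMC from a CAPS patient or healthy control. For secretion, cells were cultured 16 h at 32°C or 37°C with DMSO or test compound, or with 100 ng/ml LPS for 16 h at 37°C, and IL-1β in conditioned media was measured by ELISA. For mRNA stability, cells got 10 ng/ml LPS for 3 h, then 1 µg/ml actinomycin D plus inhibitor, were lysed at 0–6 h and analysed by SYBR qPCR. Triplicates, ≥2 independent experiments.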

RA synovial fibroblasts = test: IL-1β-induced responses in synovial fibroblasts from an RA patient; type: cell-based, human
How it was run: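 Synovial fibroblasts from an RA patient were preincubated 1 h with inhibitors, then given 10 ng/ml IL-1β for 3 h, with transcripts measured by qPCR. For mRNA stability, IL-1β was added for 3 h, then 1 µg/ml actinomycin D plus test compound or IKK2 inhibitor, with cells lysed at 0, 2, 4 or 6 h. For p-MK2 (Thr334) Western blot, cells had 1 h preincubation with 10 µM test compound before IL-1β. Triplicates, ≥2 independent experiments.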

[7] = test system: LPS-induced production of TNF-α, IL-1β and IL-6; test: LPS-induced cytokine production in various in vitro systems and animal models; type: cell-based
How it was run: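 U937 premonocytic cells, grown in RPMI 1640 with 10% FBS, were differentiated with 20 ng/ml PMA for 24 h. They were pretreated with vehicle or test compound, then stimulated with 100 ng/ml LPS for 4 h. TNF-α, IL-1β and IL-6 were measured in conditioned media.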

U937 cells = test: LPS-stimulated phosphorylation of signaling proteins in U937 cells; type: cell-based, human
How it was run: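 U937 cells were differentiated into macrophages with 20 ng/ml PMA for 24 h. They were pretreated 1 h with vehicle (0.5% DMSO final) or test compound, then stimulated with 100 ng/ml LPS. Phosphorylation of signalling proteins was assessed by Western blotting, ELISA or MesoScale kits.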

Pharmacokinetics = test: Pharmacokinetics; set-up: species or system mice, rats, and dogs; settings: in vivo
cardiac hERG channel = cardiac hERG channel (Homo sapiens, UniProt Q12809); test: hERG channel inhibition
cardiac hERG channel, sequence (Q12809 whole entry): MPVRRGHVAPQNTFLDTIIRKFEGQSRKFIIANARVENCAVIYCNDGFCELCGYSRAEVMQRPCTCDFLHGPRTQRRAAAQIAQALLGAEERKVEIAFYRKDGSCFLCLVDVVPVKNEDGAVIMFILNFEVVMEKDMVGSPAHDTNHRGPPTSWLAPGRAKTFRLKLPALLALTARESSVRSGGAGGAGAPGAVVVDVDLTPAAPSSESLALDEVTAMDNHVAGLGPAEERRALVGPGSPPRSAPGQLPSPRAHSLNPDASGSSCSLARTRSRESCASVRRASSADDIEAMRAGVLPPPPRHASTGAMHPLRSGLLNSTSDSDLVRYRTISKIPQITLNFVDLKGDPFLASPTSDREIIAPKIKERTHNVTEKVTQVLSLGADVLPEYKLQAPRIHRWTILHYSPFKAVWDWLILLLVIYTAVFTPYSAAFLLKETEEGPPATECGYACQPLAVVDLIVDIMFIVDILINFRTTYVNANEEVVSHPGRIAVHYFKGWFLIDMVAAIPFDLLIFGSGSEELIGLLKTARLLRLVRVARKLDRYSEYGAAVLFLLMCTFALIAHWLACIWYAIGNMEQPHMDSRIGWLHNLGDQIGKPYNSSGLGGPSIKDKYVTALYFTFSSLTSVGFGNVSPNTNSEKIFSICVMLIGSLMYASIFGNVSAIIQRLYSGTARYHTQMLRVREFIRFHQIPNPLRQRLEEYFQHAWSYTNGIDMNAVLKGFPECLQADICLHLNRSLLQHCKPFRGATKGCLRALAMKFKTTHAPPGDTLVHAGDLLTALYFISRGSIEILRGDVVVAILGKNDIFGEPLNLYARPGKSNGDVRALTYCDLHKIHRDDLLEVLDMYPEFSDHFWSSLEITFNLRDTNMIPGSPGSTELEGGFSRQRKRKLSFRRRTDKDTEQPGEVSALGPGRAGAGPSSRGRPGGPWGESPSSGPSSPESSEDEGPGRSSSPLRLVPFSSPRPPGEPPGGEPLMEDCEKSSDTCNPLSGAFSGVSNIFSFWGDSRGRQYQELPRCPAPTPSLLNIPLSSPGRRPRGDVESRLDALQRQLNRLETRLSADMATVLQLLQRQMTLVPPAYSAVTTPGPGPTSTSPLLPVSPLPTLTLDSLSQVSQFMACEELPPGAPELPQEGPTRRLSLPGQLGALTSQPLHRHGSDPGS

[8] = In vivo tolerability, 14 consecutive days oral gavage; settings: rat
[9] = 100 ng/ml LPS, inhibitor preincubated 1 h
[10] = 10 ng/ml IL-1β 3 h then actinomycin D

With CNC(=O)c1ccc(C)c(-n2c(C)cc(OCc3ccc(F)cc3F)c(Br)c2=O)c1 [CDD-110, reference compound] the paw swelling (SCW-induced arthritis) was “inhibited”.

With Cc1cnc(-c2ccnc(C(C)(C)O)n2)cc1-n1c(C)cc(OCc2ncc(F)cc2F)c(Cl)c1=O [CDD-450] the “fold more potent in inhibiting p38α–MK2 than p38α–PRAK” value (p38α–PRAK) was “at least 700 ×”, the “fold more potent in inhibiting p38α–MK2 than p38α–ATF2” value (p38α–ATF2) was “at least 700 ×” and the “stabilization of the p38α–MK2 complex (increased t1/2) relative to p38α–MK2 alone” value (p38α–MK2 complex) was 47.5 ×. For the same compound, the “potency differential for inhibiting the 193 kinases tested” value (193 kinases) was over 350 ×, the “cross-reactivity on p38β” value (p38β) was “crossed over” and the NLRP3 expression ([1]; 100 ng/ml LPS) was “no effect”. The IL-18 expression ([1]; 100 ng/ml LPS) was “no direct effect”, the “LPS-induced IL-1β mRNA expression” value [1, 9] was “inhibited” and the “LPS-induced IL-6 mRNA expression” value [1, 9] was “inhibited”. For the same compound, the “LPS-induced TNF-α mRNA expression” value [1, 9] was “inhibited”, the “expression of NLRP3 interacting partners ASC, caspase-1 and NEK7” value ([1]; not depicted) was “no effect” and the “LPS-stimulated MK2 phosphorylation at 15 and 30 min” value (MK2 phosphorylation) was “inhibited”. For the same compound, the “LPS-stimulated MK2 phosphorylation at 180 min” value (MK2 phosphorylation) was “little effect”, the “decay of NLRP3 mRNA” value (WT or NOMID BMMs) was “no effect” and the “degradation of IL-1β mRNA” value (WT or NOMID BMMs) was “promoted the degradation”. For the same compound, the “degradation of IL-6 mRNA” value (WT or NOMID BMMs) was “promoted the degradation”, the “IL-1β secretion by LPS-primed WT and NOMID BMMs” value (WT and NOMID BMMs) was “inhibited” and the “nigericin-induced activation of caspase-1 (fluorescent foci)” value [2] was “no effect”. For the same compound, the cytotoxicity [3] was “not cytotoxic”, the “persistence of efficacy in blocking LPS-induced TNF-α expression after dosing” value [4] was “up to 4 wk” and the “tolerability of concomitant exposure to CDD-450 chow and tamoxifen” value ([5]; WT mice) was “not well tolerated”. The “body weight of WT mice, CDD-450 chow versus normal chow” value ([5]; no tamoxifen) was “gained body weight undistinguishably”, the “body weight of WT mice, CDD-450 chow plus tamoxifen, compared with normal chow” value ([5]; tamoxifen for 2 wk) was “lost body weight” and the “body weight loss of NOMID^c mice versus untreated NOMID^c mice” value (NOMID^c mice) was “lost significantly less body weight”. For the same compound, the “increased number of osteoclasts on trabecular and cortical bone surfaces” value (NOMID^c mice) was “prevented”, the “skin lesions and death over the 7-wk period” value (NOMID^c mice; untreated: ∼35% skin lesions, 20% died) was “neither occurred” and the “in vitro osteoclast formation induced by RANKL” value (WT BMMs) was “inhibited”. For the same compound, the “IL-1β mRNA instability in human PBMC” value ([6]; 10 ng/ml LPS 3 h then actinomycin D) was “promoted”, the “LPS-stimulated IL-1β secretion by healthy control PBMC” value ([6]; 100 ng/ml LPS 16 h at 37°C) was “reduced” and the “IL-1β secretion by CAPS PBMC” value ([6]; 16 h at 32°C, spontaneous) was “reduced”. For the same compound, the “degradation of TNF-α mRNA induced by LPS in human PBMC” value ([6]; not depicted) was “accentuated”, the “IL-1β mRNA levels induced by IL-1β” value (RA synovial fibroblasts; 10 ng/ml IL-1β 3 h) was “decreased” and the “degradation of TNF-α mRNA induced by IL-1β” value (RA synovial fibroblasts; [10]) was “accentuated”. The “loss of IL-1β transcripts” value (RA synovial fibroblasts; [10]) was “accelerated”, the “MK2 phosphorylation induced by IL-1β” value (RA synovial fibroblasts; 10 µM CDD-450, 10 ng/ml IL-1β) was “blocked” and the IC50 ([7]; read-out: IC50, LPS-induced production of IL-1β) was 1 to 10 nM. The IC50 ([7]; read-out: IC50, LPS-induced production of IL-6) was about 100 nM, the IC50 ([7]; read-out: IC50, LPS-induced production of TNF-α) was 1 to 10 nM and the “LPS activation of the ERK1/2 pathway” value (U937 cells) was “no inhibitory effect”. For the same compound, the “LPS activation of the JNK pathway” value (U937 cells) was “no inhibitory effect”, the “MK2 phosphorylation induced by LPS” value (U937 cells) was “blocked” and the “joint destruction, 3D µCT reconstruction” value (SCW-induced arthritis; 5 mg/kg CDD-450 2×/day) was “joint protective effects”. For the same compound, the paw swelling (SCW-induced arthritis) was “inhibited”, the bone mineral density (SCW-induced arthritis; µCT at day 21) was “preserved” and the half-life (Pharmacokinetics) was “long”. For the same compound, the volume of distribution (Pharmacokinetics) was “high”, the oral bioavailability (Pharmacokinetics; po) was “high” and the “inhibition of the cardiac hERG channel” value (cardiac hERG channel) was “did not inhibit”. The “well tolerated exposure relative to the predicted Cmax efficacious exposure” value [8] was over 30 ×.

With Cc1ccc(-c2ccc3c(ccc4sc5c(c43)NC[C@@H](C)NC5=O)n2)cn1 [PF-3644022, reference compound] the “degradation of IL-1β mRNA” value (WT or NOMID BMMs) was “promoted the degradation” and the “degradation of TNF-α mRNA” value (WT or NOMID BMMs) was “promoted the degradation”.

In the case of CN1CCN(c2cc(C(=O)Nc3ccc4c(c3)-c3c(c(C(N)=O)nn3-c3ccc(F)cc3)CC4)c(Cl)cn2)CC1 [PHA-408, reference compound], the NLRP3 expression ([1]; 100 ng/ml LPS) is reported as “decreased”, the IL-18 expression ([1]; 100 ng/ml LPS) is reported as “decreased” and the “LPS-induced IL-1β mRNA expression” value [1, 9] is reported as “inhibited”. The “IL-1β secretion by LPS-primed WT and NOMID BMMs” value (WT and NOMID BMMs) was “inhibited”.
